Data from ChEMBL document CHEMBL3352166, “Structure-guided design and development of novel benzimidazole class of compounds targeting DNA gyraseB enzyme of Staphylococcus aureus” (Bioorg Med Chem, 2014).
In brackets after ≈: the same amount, converted by molar mass.

What was measured:
[1] = target: DNA gyrase subunit B (Staphylococcus aureus, UniProt P0A0K8); assay: Inhibition of Staphylococcus aureus DNA gyrase B ATPase activity
[2] = tested on: Staphylococcus aureus; assay: Inhibition of biofilm formation in methicillin-resistant Staphylococcus aureus MTCC 96 after 24 hr incubation by tissue culture plate method; settings: MTCC 96, 24 h
[3] = Cytotoxicity against human HEK293 cells assessed as reduction in cell viability at 100 uM after 72 hrs by MTT assay; format: cell-based; settings: read-out: INH
Procedure, shortened: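 HEK-293 cells were seeded at 5000 per well and left 24 h, then washed. They were exposed to 100 µM in RPMI + 5% FBS + 1% penicillin/streptomycin, with final DMSO ≤0.5%, for 72 h at 37 °C in 5% CO2. DMSO-treated cultures served as controls. Viability was read by MTT at 570 nm, in triplicate, as percentage inhibition.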

[4] = tested on: Staphylococcus aureus; assay: Antimicrobial activity against Staphylococcus aureus MTCC 3160 after 16 to 24 hrs by agar dilution method; format: functional
Procedure, shortened: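 MIC by agar dilution per CLSI on Mueller-Hinton agar. Overnight colonies were suspended to about 10^6 cfu/mL, and 1 mL was added to 19 mL medium. Compounds were made up in 0.9% saline and tested over about 10 doubling dilutions, 100 µM to 0.1 µM. Plates ran 16-20 h at 35 °C in ambient air. MIC was the lowest concentration preventing visible growth.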

[5] = tested on: Staphylococcus aureus; assay: Antimicrobial activity against methicillin-resistant Staphylococcus aureus MTCC 96 after 16 to 24 hrs by agar dilution method; format: functional
Procedure, shortened: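 Agar dilution per CLSI guidelines on Mueller-Hinton agar. Overnight colonies suspended to about 10^6 cfu/mL, and 1 mL added to 19 mL medium. Stocks in 0.9% saline, tested over about 10 doubling dilutions from 100 µM to 0.1 µM. Plates incubated at 35 °C in ambient air for 16-20 h. MIC taken as the lowest concentration preventing visible growth.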

[6] = target: DNA gyrase (Staphylococcus aureus, UniProt P0A0K8+P20831); assay: Inhibition of Staphylococcus aureus DNA gyrase-mediated supercoiling of relaxed DNA using pBR 322 as substrate by agarose gel electrophoresis analysis; format: protein-complex assay
Chain of DNA gyrase (P0A0K8 whole entry): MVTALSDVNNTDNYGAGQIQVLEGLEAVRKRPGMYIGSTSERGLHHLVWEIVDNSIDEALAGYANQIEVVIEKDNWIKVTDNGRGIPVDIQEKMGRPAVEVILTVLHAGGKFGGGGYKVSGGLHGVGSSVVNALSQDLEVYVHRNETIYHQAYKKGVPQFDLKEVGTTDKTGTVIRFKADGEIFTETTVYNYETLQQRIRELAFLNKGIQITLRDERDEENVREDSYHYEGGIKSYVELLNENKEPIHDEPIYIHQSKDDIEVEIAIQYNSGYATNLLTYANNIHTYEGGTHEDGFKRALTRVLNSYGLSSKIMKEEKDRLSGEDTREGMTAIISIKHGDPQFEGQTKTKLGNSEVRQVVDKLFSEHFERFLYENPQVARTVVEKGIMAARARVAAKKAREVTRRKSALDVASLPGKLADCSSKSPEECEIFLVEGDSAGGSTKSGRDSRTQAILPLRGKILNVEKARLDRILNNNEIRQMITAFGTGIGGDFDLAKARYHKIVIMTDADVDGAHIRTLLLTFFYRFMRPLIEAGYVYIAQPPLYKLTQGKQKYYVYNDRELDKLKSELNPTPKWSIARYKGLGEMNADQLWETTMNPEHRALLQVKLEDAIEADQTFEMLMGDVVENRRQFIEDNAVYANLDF
Chain of DNA gyrase (P20831 whole entry): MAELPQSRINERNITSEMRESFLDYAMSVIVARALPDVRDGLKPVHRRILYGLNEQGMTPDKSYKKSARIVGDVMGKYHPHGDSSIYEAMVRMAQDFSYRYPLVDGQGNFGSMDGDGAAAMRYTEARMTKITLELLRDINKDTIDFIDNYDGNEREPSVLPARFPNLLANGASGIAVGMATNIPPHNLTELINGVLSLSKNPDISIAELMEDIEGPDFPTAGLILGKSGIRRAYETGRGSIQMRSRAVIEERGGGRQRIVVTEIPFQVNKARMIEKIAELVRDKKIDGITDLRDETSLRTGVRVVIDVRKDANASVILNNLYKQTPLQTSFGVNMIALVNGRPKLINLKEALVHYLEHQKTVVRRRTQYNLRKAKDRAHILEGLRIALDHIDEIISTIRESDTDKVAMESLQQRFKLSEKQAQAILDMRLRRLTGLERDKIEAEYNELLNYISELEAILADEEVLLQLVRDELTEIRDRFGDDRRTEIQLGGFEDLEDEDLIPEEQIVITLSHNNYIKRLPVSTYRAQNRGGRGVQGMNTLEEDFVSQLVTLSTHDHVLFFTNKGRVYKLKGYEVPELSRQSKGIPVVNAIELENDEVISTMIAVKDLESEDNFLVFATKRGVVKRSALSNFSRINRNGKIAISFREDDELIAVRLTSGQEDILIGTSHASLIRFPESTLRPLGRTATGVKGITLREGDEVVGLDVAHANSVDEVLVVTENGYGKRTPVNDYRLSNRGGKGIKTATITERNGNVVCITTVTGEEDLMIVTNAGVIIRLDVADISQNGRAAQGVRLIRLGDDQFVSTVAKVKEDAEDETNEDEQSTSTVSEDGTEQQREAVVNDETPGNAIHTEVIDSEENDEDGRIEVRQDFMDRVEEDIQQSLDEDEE

Chain of DNA gyrase subunit B (P0A0K8 whole entry): as the sequence (P0A0K8 whole entry) above

Structure (SMILES)	IC50 [1]	IC50 [2]	cytotoxicity at 72 h, 100 µM [3]	MIC [4]	MIC [5]	IC50 [6]
COC(=O)CCCC(=O)Nc1ccc(-c2nc3cc(Cl)ccc3[nH]2)cc1	35.6 µM	> 100 µM	27.9%	67.2 µM (≈ 25 µg/mL)	134 µM (≈ 50 µg/mL)	22.2 µM
O=C(O)CCCCC(=O)Nc1ccc(-c2nc3cc(Cl)ccc3[nH]2)cc1	13.1 µM	39.2 µM	39.7%	33.6 µM (≈ 12.5 µg/mL)	33.6 µM (≈ 12.5 µg/mL)	8.91 µM
O=C(O)CC(=O)Nc1ccc(-c2nc3cc([N+](=O)[O-])ccc3[nH]2)cc1	4.93 µM	18.4 µM	26.9%	9.18 µM (≈ 3.12 µg/mL)	18.3 µM (≈ 6.24 µg/mL)	2.23 µM
O=C(O)CCC(=O)Nc1ccc(-c2nc3cc([N+](=O)[O-])ccc3[nH]2)cc1	17.5 µM	27.9 µM	24.6%	17 µM (≈ 6.01 µg/mL)	17 µM (≈ 6.01 µg/mL)	8.32 µM
O=C(O)CCCC(=O)Nc1ccc(-c2nc3cc([N+](=O)[O-])ccc3[nH]2)cc1	6.83 µM	62.3 µM	27.2%	33.9 µM (≈ 12.5 µg/mL)	44.1 µM (≈ 16.3 µg/mL)	6.12 µM
COC(=O)CCCC(=O)Nc1ccc(-c2nc3cc([N+](=O)[O-])ccc3[nH]2)cc1	9.83 µM	59.3 µM	35.9%	32.7 µM (≈ 12.5 µg/mL)	32.7 µM (≈ 12.5 µg/mL)	5.3 µM
O=C(O)CCCCC(=O)Nc1ccc(-c2nc3cc([N+](=O)[O-])ccc3[nH]2)cc1	9.82 µM	44.2 µM	31.7%	32.6 µM (≈ 12.5 µg/mL)	32.6 µM (≈ 12.5 µg/mL)	6.09 µM
COc1ccc2[nH]c(-c3ccc(NC(=O)CC(=O)O)cc3)nc2c1	11.1 µM	> 100 µM	27.4%	38.4 µM (≈ 12.5 µg/mL)	76.8 µM (≈ 25 µg/mL)	18.4 µM
COc1ccc2[nH]c(-c3ccc(NC(=O)CCC(=O)O)cc3)nc2c1	13.4 µM	> 100 µM	26.7%	73.7 µM (≈ 25 µg/mL)	73.7 µM (≈ 25 µg/mL)	11.3 µM
COc1ccc2[nH]c(-c3ccc(NC(=O)CCCC(=O)O)cc3)nc2c1	8.93 µM	52.2 µM	22.4%	35.4 µM (≈ 12.5 µg/mL)	35.4 µM (≈ 12.5 µg/mL)	5.32 µM
COC(=O)CCCC(=O)Nc1ccc(-c2nc3cc(OC)ccc3[nH]2)cc1	21.3 µM	63.9 µM	50.5%	68 µM (≈ 25 µg/mL)	34 µM (≈ 12.5 µg/mL)	12.5 µM
COc1ccc2[nH]c(-c3ccc(NC(=O)CCCCC(=O)O)cc3)nc2c1	22.9 µM	71.1 µM	29.4%	68 µM (≈ 25 µg/mL)	34.1 µM (≈ 12.5 µg/mL)	12.5 µM
O=C(O)CC(=O)Nc1ccc(-c2nc3cccnc3[nH]2)cc1	21.8 µM	71.9 µM	27.2%	42.2 µM (≈ 12.5 µg/mL)	42.2 µM (≈ 12.5 µg/mL)	8.9 µM
O=C(O)CCC(=O)Nc1ccc(-c2nc3cccnc3[nH]2)cc1	9.23 µM	29.4 µM	31.1%	20.1 µM (≈ 6.25 µg/mL)	10.1 µM (≈ 3.12 µg/mL)	3.13 µM
O=C(O)CCCC(=O)Nc1ccc(-c2nc3cccnc3[nH]2)cc1	18.5 µM	88.1 µM	33.8%	38.5 µM (≈ 12.5 µg/mL)	38.5 µM (≈ 12.5 µg/mL)	6.98 µM
COC(=O)CCCC(=O)Nc1ccc(-c2nc3cccnc3[nH]2)cc1	5.23 µM	79.3 µM	57.5%	36.9 µM (≈ 12.5 µg/mL)	36.9 µM (≈ 12.5 µg/mL)	6.8 µM
O=C(O)CCCCC(=O)Nc1ccc(-c2nc3cccnc3[nH]2)cc1	2.9 µM	15.7 µM	22.7%	4.61 µM (≈ 1.56 µg/mL)	9.23 µM (≈ 3.12 µg/mL)	2.1 µM
O=C(O)COCC(=O)Nc1ccc(-c2nc3ccccc3[nH]2)cc1	6.01 µM	68.8 µM	40%	38.4 µM (≈ 12.5 µg/mL)	46.9 µM (≈ 15.3 µg/mL)	4.81 µM
O=C(O)CSCC(=O)Nc1ccc(-c2nc3ccccc3[nH]2)cc1	22.8 µM	82.1 µM	13.1%	73.3 µM (≈ 25 µg/mL)	37.6 µM (≈ 12.8 µg/mL)	12.5 µM
O=C(O)COCC(=O)Nc1ccc(-c2nc3cc(F)ccc3[nH]2)cc1	6.12 µM	19.6 µM	14.5%	9.1 µM (≈ 3.12 µg/mL)	9.1 µM (≈ 3.12 µg/mL)	2.9 µM
O=C(O)CSCC(=O)Nc1ccc(-c2nc3cc(F)ccc3[nH]2)cc1	6.93 µM	59.1 µM	20.6%	34.8 µM (≈ 12.5 µg/mL)	17.3 µM (≈ 6.22 µg/mL)	4.8 µM
O=C(O)c1cn(C2CC2)c2cc(N3CCNCC3)c(F)cc2c1=O [CIPROFLOXACIN]	–	16.9 µM	–	–	–	–
CO[C@@H]1[C@@H](OC(N)=O)[C@@H](O)[C@H](Oc2ccc3c(O)c(NC(=O)c4ccc(O)c(CC=C(C)C)c4)c(=O)oc3c2C)OC1(C)C [NOVOBIOCIN]	–	–	–	0.25 µM (≈ 0.153 µg/mL)	–	–
